Active and inactive are the calls of the source. No cut-off for these calls is given here. Where a SMILES comes first, the peptide text is derived from it. The star is where a group is joined. Cbz = O=C(OCc1ccccc1)*

One test relates to PC-3. Put plainly: Antiproliferative activity against human PC3 cells assessed as inhibition of cell growth after 72 hrs by MTT assay. It is filed as functional. Conditions: PC-3, 72 h. In outline:
(§1)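 Cells seeded at 2,000–15,000/well, exposed to drug for 72 h at 37 °C, 5% CO2; untreated wells as negative control. MTT (5 mg/mL) added for the final 2–4 h; plates spun, formazan dissolved in DMSO, A595. Percent survival vs concentration fitted by nonlinear regression for IC50. Triplicate. PC3 grown in RPMI-1640, DU145 in EMEM, each with 10% FBS; DU145 tested at 1 and 2 µM.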
Background: Tetrazolium dyes change colour on reduction, which living cells bring about.

The next test relates to B16-F1. Put plainly: Antiproliferative activity against mouse B16-F1 cells assessed as inhibition of cell growth after 48 hrs by sulforhodamine B colorimetric assay. Format: functional. As to conditions: B16-F1, 48 h. In a few lines:
(§2)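 Melanoma cells in DMEM with 5% FBS, 1% penicillin/streptomycin, 0.05% insulin; 5000 cells/well in U-bottom wells. After 12 h medium changed and compound added at 8 concentrations for 48 h; Taxol positive control, cells plus medium as negative control. Fixed with 10% TCA, stained with 0.4% SRB in 1% acetic acid 30 min RT, dye released with 10 mM Tris base, A490. Triplicate, ±SEM.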
(In SRB staining, fixed cells bind dye roughly in proportion to their protein.)

In the next test the test system is A-375. Put plainly: Antiproliferative activity against human A375 cells assessed as inhibition of cell growth after 48 hrs by sulforhodamine B colorimetric assay. As to conditions: A-375, 48 h. It is filed as functional. In a few lines:
as §2

Test [1] addresses T1, Calpain-1 catalytic subunit (Sus scrofa, UniProt P35750).
T1 sequence (P35750 whole entry): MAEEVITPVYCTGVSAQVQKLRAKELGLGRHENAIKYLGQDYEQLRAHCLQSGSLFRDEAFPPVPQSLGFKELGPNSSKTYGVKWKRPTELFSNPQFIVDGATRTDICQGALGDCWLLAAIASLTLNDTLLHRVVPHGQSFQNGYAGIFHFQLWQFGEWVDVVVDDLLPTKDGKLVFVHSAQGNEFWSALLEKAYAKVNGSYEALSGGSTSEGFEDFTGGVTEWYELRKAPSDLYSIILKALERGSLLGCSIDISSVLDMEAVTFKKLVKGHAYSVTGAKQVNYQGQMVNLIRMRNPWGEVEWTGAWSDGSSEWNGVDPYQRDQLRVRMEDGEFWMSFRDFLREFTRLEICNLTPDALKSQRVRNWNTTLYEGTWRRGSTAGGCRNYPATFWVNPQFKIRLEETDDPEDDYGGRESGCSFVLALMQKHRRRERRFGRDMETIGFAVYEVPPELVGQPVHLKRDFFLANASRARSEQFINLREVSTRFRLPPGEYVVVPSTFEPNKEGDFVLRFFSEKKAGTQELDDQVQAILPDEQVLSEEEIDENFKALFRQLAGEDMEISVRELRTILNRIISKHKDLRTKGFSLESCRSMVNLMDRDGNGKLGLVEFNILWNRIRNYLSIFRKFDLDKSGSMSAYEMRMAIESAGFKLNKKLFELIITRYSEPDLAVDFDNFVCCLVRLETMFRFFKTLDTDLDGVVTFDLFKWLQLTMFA
The test is described as follows: Inhibition of mu-calpain in porcine erythrocyte using Suc-Leu-Tyr-AMC as substrate by microtiter plate assay based Dixon plot analysis. In a few lines: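 Porcine erythrocyte µ-calpain (1 µg) in 50 mM Tris-HCl pH 7.4, 50 mM NaCl, 10 mM DTT, 1 mM EDTA, 1 mM EGTA, 5 mM CaCl2, with 0.2 mM or 1.0 mM Suc-Leu-Tyr-AMC and varying inhibitor in DMSO (2% total). Ki from Dixon plots of initial velocity (1/v vs inhibitor concentration), r above 0.95; no correction for slow binding or autolysis; mean of triplicates.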

The subject of test [2] is DU-145. Put plainly: Antiproliferative activity against human DU145 cells assessed as inhibition of cell growth at 1 to 2 uM after 72 hrs by MTT assay. Format: functional, cell-based. In a few lines:
as §1

Test [3] relates to DU-145. Put plainly: Antiinvasive activity against human DU145 cells assessed as inhibition of cell invasion after 48 hrs by matrigel cell invasion assay. Format: functional, cell-based. In a few lines: (§3)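 DU-145 cells (20,000) seeded in serum-free medium with 1% BSA in upper chamber, 37 °C for 24 h; lower chamber 10% FBS as chemoattractant. Upper medium then replaced with serum-free medium with or without compound at 1.0, 1.5 or 2.0 µM. After 48 h, non-invading cells swabbed off; invading cells fixed, stained, counted. Triplicate; expressed as percentage of untreated cells.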

Test [4] deals with DU-145. The test is described as follows: Antiinvasive activity against human DU145 cells assessed as inhibition of cell invasion at 2 uM after 48 hrs by matrigel cell invasion assay. It is filed as functional. Conditions: DU-145, 48 h. In a few lines: as §3

For `CC(C)C[C@@H](C=O)NC(=O)[C@@H](NS(=O)(=O)c1ccc(/N=N/c2ccccc2)cc1)C(C)C`, the GI50 – broadly, the concentration giving 50% growth inhibition – in the test on PC-3 is 27.3 µM; with B16-F1 it was 13.7 µM; in the test with A-375 it was 12.9 µM. Also, in test [1], the Ki (in general, the dissociation constant of the complex between target and ligand, obtained from inhibition or displacement) was found to be 0.018 µM.
On to `CC(=O)O[C@H]1C(=O)[C@@]2(C)[C@H]([C@H](OC(=O)c3ccccc3)[C@]3(O)C[C@H](OC(=O)[C@H](O)[C@@H](NC(=O)c4ccccc4)c4ccccc4)C(C)=C1C3(C)C)[C@]1(OC(C)=O)CO[C@@H]1C[C@@H]2O` [PACLITAXEL], for which the values for the GI50 in the test on PC-3, with B16-F1 and in the test with A-375 were 0.03 µM, 0.02 µM and 0.01 µM, respectively.
For the molecule `CC(C)C[C@H](NC(=O)[C@@H](NS(=O)(=O)c1ccc(/C=C/c2ccccc2)cc1)C(C)C)C(=O)C(N)=O`, the GI50 in the test on PC-3 came out at 6.02 µM; in the test on B16-F1 it was 17.2 µM; in the test on A-375, 16 µM. The affinity in test [1], expressed as Ki, was 0.009 µM.
For the molecule `CC(C)C[C@H](NC(=O)[C@@H](NS(=O)(=O)c1ccc(/N=N/c2ccccc2)cc1)C(C)C)C(=O)C(N)=O`, in the test with DU-145 [2], the outcome was inactive. Further, in the test on DU-145 [3], the inhibition (usually the drop in the measured response relative to a control, in per cent) was “Dose-dependent effect”. Moreover, in the test with DU-145 [4], the inhibition at 2 µM worked out at 80%. Also, the GI50 with PC-3 worked out at 24.1 µM; in the test with B16-F1, 18.7 µM; in the test on A-375 it was 22.2 µM. The molecule further gave a Ki in test [1] of 0.016 µM.
The molecule `CC(C)[C@H](NC(=O)OCc1ccccc1)C(=O)N[C@H](C=O)Cc1ccccc1` (Cbz-Val-Phe-aldehyde) had a Ki in test [1] of 0.01 µM.
For the molecule `CC(C)C[C@@H](C=O)NC(=O)[C@@H](NS(=O)(=O)c1ccc(/C=C/c2ccccc2)cc1)C(C)C`, the GI50 with PC-3 was found to be 23 µM; in the test on B16-F1 it was 10.3 µM; in the test on A-375, 9.4 µM. Further, affinity in test [1] was put at a Ki of 0.014 µM.
As to `CC(C)C[C@@H](C=O)NC(=O)[C@@H]1CCCN1S(=O)(=O)c1ccc(/N=N/c2ccccc2)cc1`, the figures for the concentration for 50% growth inhibition (GI50) in the test on PC-3, in the test on B16-F1 and in the test with A-375 were 5.6 µM, 13.6 µM and 4.1 µM, respectively. Also, in test [1], affinity was put at a Ki of 0.273 µM.

The record behind these values is ChEMBL document CHEMBL4622834, “Synthesis and antiproliferative activity of sulfonamide-based peptidomimetic calpain inhibitors” (Bioorg Med Chem, 2020).
